We go through 37 compounds from ChEMBL document CHEMBL1134645, “Discovery of small-molecule inhibitors of Bcl-2 through structure-based computer screening” (J Med Chem, 2001).

T1 sequence (P10415 whole entry, the tested form may be a part): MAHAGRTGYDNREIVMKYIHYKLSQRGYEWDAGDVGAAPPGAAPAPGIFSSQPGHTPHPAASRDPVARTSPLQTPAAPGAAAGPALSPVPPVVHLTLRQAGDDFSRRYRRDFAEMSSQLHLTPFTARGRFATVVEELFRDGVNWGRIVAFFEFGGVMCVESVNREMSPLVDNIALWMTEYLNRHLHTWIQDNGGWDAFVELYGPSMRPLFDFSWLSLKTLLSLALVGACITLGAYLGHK

One assay has as its target T1, Apoptosis regulator Bcl-2 (Homo sapiens, UniProt P10415). As to the kind of experiment: In vitro inhibitory activity against Bak-Bh3 peptide binding to the Bcl-2 using human myeloid leukemia cell line HL-60. In outline:
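Fluorescence polarization competition with 46 kDa recombinant GST-fused Bcl-2 (270 nM final) and 16-mer fluorescein-labelled Bak BH3 tracer (290 nM final) in PBS, preincubated 20 min at room temperature. Compound added (DMSO <1%), read after 10 min at room temperature, ex 485/em 535 nm. IC50 from 6–7 point serial dilutions in triplicate starting at 100 μM.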
For the compound `COc1ccc2c(c1)C(=O)C1C=C([N+]#N)C=CC1N2` (stereo not drawn), the concentration for half-maximal inhibition (IC50) was 10.4 µM.
Same read-out and setting: the value for `O=c1c2ccc(S(=O)(=O)c3ccc4c(=O)n5c6ccccc6nc5c5cccc3c45)c3cccc(c32)c2nc3ccccc3n12` was 14 µM.
The compound `Brc1cccc[n+]1-c1ccc2cc(-[n+]3ccccc3Br)ccc2c1` had an IC50 of 11.7 µM. This IC50 and that of the compound before are within 1.5-fold of each other.
On to `COc1ccc2c(c1)CCc1cc(OC)ccc1/[N+]([O-])=[N+]\2[O-]`, for which the IC50 turned out to be 10.4 µM.
On the same count and under the same terms, the value for `N=C(N)c1ccc(/N=N/c2c(O)ccc3c2[nH]c2ccccc23)cc1` was 5.8 µM.

A further assay has as its target T1, Apoptosis regulator Bcl-2. As to the kind of experiment: Inhibitory activity against Bcl-2. In outline: (§1)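 FP competition assay with recombinant GST-fused Bcl-2 (46 kDa), final 270 nM, and a fluorescein-labelled 16-mer Bak BH3 peptide tracer, final 290 nM, in 1X PBS. Compound added with final DMSO below 1%, incubated 10 min at room temperature, and polarization read at ex 485/em 535 nm. Screening was at 100 μM. IC50 came from 6–7-point serial dilutions from 100 μM, in triplicate.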
Compound `CCOC(=O)C(C#N)C1c2cc(Br)ccc2OC(N)C1C(=O)OCC` (stereo not drawn) yielded a 50% inhibitory concentration (IC50) of 9 µM. This lies in the single-digit micromolar range.
`Cc1cc(Cl)cc(C(=O)Nc2cc(S(=O)(=O)c3ccc(Cl)cc3)ccc2Cl)c1O` returned an IC50 of 3.3 µM.
In the case of `CC(C)C(C(=O)O)N1C(=O)/C(=C/c2ccc(Br)cc2)SC1=S` (stereo not drawn), the inhibition constant (Ki) was determined as 2.4 µM.
With `CCCC[C@H]1C(=O)O[C@H](C)[C@H](NC(=O)c2cccc(NC=O)c2O)C(=O)O[C@@H](C)[C@@H]1OC(=O)CC(C)C` [ANTIMYCIN A3], the half-maximal inhibitory concentration (IC50) is 2 µM. This lies in the single-digit micromolar range.

In another assay the target is T1, Apoptosis regulator Bcl-2. In words: In vitro inhibitory activity against Bak-Bh3 peptide binding to the Bcl-2. In outline: as §1
In turn, `O=C1c2cc(Br)ccc2-c2ccc3c4ccc5c6c(ccc(c7ccc1c2c73)c64)C(=O)c1cc(Br)ccc1-5` registered an IC50 of 7.7 µM.

The target of a further assay is T1, Apoptosis regulator Bcl-2. In words: Inhibitory activity against Bcl-2 using bromide assay. In outline:
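HL-60 cells in RPMI 1640 with 10% FBS at 37 °C and 5% CO2 were plated at 2000–4000 cells/well, with various compound concentrations added at the start. After 4 days, MTT was added for 4 h at 37 °C. Formazan was solubilized in 2-propanol and absorbance read. IC50 is for inhibition of cell growth.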
`COc1ccc2c(c1)CCc1cc(OC)ccc1/[N+]([O-])=[N+]\2[O-]` displayed an IC50 of 4 µM.

The next assay concerns the target T1, Apoptosis regulator Bcl-2. As to the kind of experiment: In vitro inhibition of Bak-Bh3 peptide binding to the Bcl-2 using human myeloid leukemia cell line HL-60; Inactive.
As for `C[n+]1cc2c3cc4c(cc3ccc2c2ccc3c(c21)OCO3)OCO4`, the concentration for half-maximal inhibition (IC50) result is recorded as “Not Active”.
As to `CN1COc2ccc3ccc4c(c3c2C1)CN(C)CO4`, the IC50 entry was “Not Active”.
For the compound `Cc1cc2c(cc1C)[n+]([O-])c(-c1nc3ccccc3s1)c(N)[n+]2[O-]`, the IC50 entry is on record as “Not Active”.
The same measure, in the same setting: the value for `O=C1c2ccccc2-c2cc(O)c3c4c(O)cc5c6c(ccc(c7ccc1c2c73)c64)C(=O)c1ccccc1-5` was “Not Active”; that for `c1cc[n+]2c(c1)-c1cccc[n+]1CCC2` was “Not Active”; that for `CN(C)CCNCCCNc1c2ccccc2nc2cccc([N+](=O)[O-])c12` was “Not Active”.
Same read-out and setting: the value for `O=C(CSc1nc2ccccc2s1)c1sc2sc3ccccc3[n+]2c1O` was “Not Active”; that for `O=C1c2cc([N+](=O)[O-])ccc2-c2ccc3c4ccc5c6c(ccc(c7ccc1c2c73)c64)C(=O)c1cc([N+](=O)[O-])ccc1-5` was “Not Active”; that for `c1cc[n+]2cc3ccc4c[n+]5ccccc5cc4c3cc2c1` was “Not Active”.
On the same count and under the same terms, the value for `O=c1c2ccccc2c2nc3ccc4c(=O)c5ccccc5c5nc6ccc1c2c6c3c45` was “Not Active”.
As to `CN1C(=O)c2ccc3c4ccc5c(=O)n6c7ccccc7nc6c6ccc(c7ccc(c2c37)C1=O)c4c56`, the IC50 result is on record as “Not Active”.
Still for that read-out and setting: the value for `Cc1cc(-c2ccccc2)[nH]c2nc3ccccc3[n+]1-2` was “Not Active”; that for `COc1cc2ccc3c4cc5c(cc4c[n+](C)c3c2cc1OC)OCO5` was “Not Active”.
With `Cn1c(=O)c2nc(-[n+]3ccc(-c4ccccc4)cc3)[nH]c2n(C)c1=O`, the half-maximal inhibitory concentration (IC50) entry is “Not Active”.
For `COc1cc2ccc3c[n+]4ccccc4cc3c2cc1OC`, the IC50 result is listed as “Not Active”.
In the case of `Nc1nc(N)c2c(n1)[n+]([O-])c1ccccc1[n+]2[O-]`, the IC50 result was “Not Active”.
Turning to `COc1ccc2c(c1)c[n+](C)c1c3cc(OC)c(OC)cc3ccc21`, the half-maximal inhibitory concentration (IC50) entry is listed as “Not Active”.
For `[O-][n+]1c2c([n+]([O-])c3c4ccccc4ccc31)-c1cccc3cccc-2c13`, the half-maximal inhibitory concentration (IC50) entry was “Not Active”.
Same read-out and setting: with `O=C1c2ccccc2C(=O)c2c1ccc1nc3c(ccc4c(O)c5ccccc5c(O)c43)nc21` the entry was “Not Active”.
`O=C1c2ccc[n+]3c2-c2c1ccc[n+]2CC3`: the half-inhibitory concentration (IC50) entry is listed as “Not Active”.
Same read-out and setting: with `O=C1NC(=O)c2ccc3c4ccc5c6c(ccc(c7ccc1c2c73)c64)C(=O)N(c1ccccc1)C5=O` the entry was “Not Active”.
Still for that read-out and setting: with `O=C(CSc1ccccn1)c1sc2cccc[n+]2c1O` the entry was “Not Active”; with `OC1C[n+]2cc3ccccn3c2-c2cccc[n+]21` (stereo not drawn), “Not Active”; with `CS1(C)=NC(=O)C2=C(N=1)c1ccccc1S2(=O)=O`, “Not Active”.
With `NCC(=O)c1ccc2cc(Br)c3ccccc3c2c1`, the 50% inhibitory concentration (IC50) entry is “Not Active”.
Still for that read-out and setting: with `O=C1c2ccccc2-c2ccc3c4ccc5c6c(ccc(c7ccc1c2c73)c64)C(=O)c1ccccc1-5` the entry was “Not Active”.
`COc1cc2cc[n+]3c4ccc([N+](=O)[O-])cc4ccc3c2cc1OC.[Cl-]`: the 50% inhibitory concentration (IC50) entry is “Not Active”.

What is called IC50 is the concentration that inhibits the measured activity by half. Lower therefore signals greater potency in that assay. Broadly, the Ki is the dissociation constant of the complex between target and ligand, obtained from inhibition or displacement.
